≈ marks a conversion by molar mass, not a printed value.
Legend:
[1] = PK and brain distribution after single iv dose; type: in vivo, mice (male C57Bl/6J); conditions: male mice
MMP-9 = conditions: cited from earlier work
[2] = Water solubility determination; type: physicochemical; conditions: saturated solution in water
Procedure, shortened: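 A saturated solution of test compound in water was centrifuged. The supernatant was quantified by UPLC with UV detection at 245 nm against calibration curves from known concentrations. The relative value compares the solubilities of the two compounds measured this way.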

[3] = test system: red blood cells (horse whole blood); test: Hemolysis of red blood cells; type: cell-based; conditions: up to concentrations of 160 μM; 37 °C, 1 h
Procedure, shortened: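 Horse whole-blood RBCs were pelleted at 7 000g and washed three times in 0.1 M PBS. Test compound, from DMSO stock, was incubated with RBCs in PBS at final 5–160 μM for 1 h at 37 °C, in duplicate. Controls were Triton X-100 (positive) and DMSO/PBS (negative). Samples were spun at 13 000g, supernatant absorbance was read at 541 nm, and IC50 was calculated from the plotted data.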

HepG2 cells = test: XTT cytotoxicity assay; type: cell-based
Procedure, shortened: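 XTT viability in HepG2 cells, run in triplicate, with IC50 obtained by curve fitting.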

[4] = test system: cortical lesion after controlled cortical impact; conditions: TBI mice; routes of administration and dose regimens different; cited from earlier work
[5] = 2 after single iv dose of 2 (6.3 mg/kg), plasma
[6] = 2 in brain after single iv dose of 2 (6.3 mg/kg)
[7] = 2 in brain after single iv dose of 3 (7.8 mg/kg)
[8] = 2 in plasma after single iv dose of 2 (6.3 mg/kg)
[9] = 2 in plasma after single iv dose of 3 (7.8 mg/kg)

O=S(=O)(CC1CS1)c1ccc(Oc2ccc(O)cc2)cc1 (centres unmarked) [Compound 2, p-hydroxy SB-3CT]
brainAUC/plasmaAUC ([1]; 2 after single iv dose of 2 (6.3 mg/kg)): 1.2
CL [1, 5]: 105 mL/min/kg
Vd [1, 5]: 0.850 L/kg
brainAUC/plasmaAUC ([1]; 2 after single iv dose of 3 (7.8 mg/kg)): 0.53
AUC0-last [1, 6]: 232 pmol·min/mg
AUC0-∞ [1, 6]: 235 pmol·min/mg
t1/2α [1, 6]: 3.0 min
t1/2β [1, 6]: 49 min
AUC0-last [1, 7]: 26 pmol·min/mg
AUC0-∞ [1, 7]: 27 pmol·min/mg
t1/2α [1, 7]: 3.1 min
t1/2β [1, 7]: 8.3 min
AUC0-last [1, 8]: 189 µM·min
AUC0-∞ [1, 8]: 195 µM·min
t1/2α [1, 8]: 3.4 min
t1/2β [1, 8]: 45 min
AUC0-last [1, 9]: 49 µM·min
AUC0-∞ [1, 9]: 49 µM·min
t1/2α [1, 9]: 3.0 min
t1/2β [1, 9]: 6.5 min
Ki (MMP-9; MMP-9): 0.16 ± 0.08 µM
aqueous solubility [2]: 22.2 µg/mL (≈ 68.9 µM)
hemolysis of red blood cells [3]: not observed
IC50 (HepG2 cells): 114 ± 1 µM

O=S(=O)(CC1CS1)c1ccc(Oc2ccccc2)cc1 (centres unmarked) [SB-3CT]
reduction in brain damage [4]: 14%

TIMP-1: tissue inhibitor of matrix metalloproteinase-1
residence time (MMP-9; time the inhibitor remains complexed with the target): 7.9 min
